RAM network inh: yeast RAM network inhibition | S. cerevisiae dse1pr::URA3 reporter, 5-FOA growth OD615, 2 d; analog-sensitive cbk1-as2 kinase mutant strain | inhibition, % at 50 µM | 190,000 compounds, 1.8% hits | AID 868;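 active = inhibition above a set limit, 3 SD over mean compound inhibition, cut at about 8.4% in these data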;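 also: 0% = DMSO-only wells with no growth and 100% = 10 µM 1-NA-PP1 full growth; inhibition rescues growth on 5-FOA so higher OD means more RAM inhibition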
Measles CPE: protection of cells from measles virus; AID 841; protection (pct of control), % at 4 µM; 140,000 compounds, 1.5% hits; Measles virus-infected cells, CPE protection, absorbance; in the data active = protection mostly above about 24%, no sharp cut-off; inactive = mostly below about 26%
Insulin prom inh: TRM-6 insulin promoter activity inhibition | AID 1273 | TRM-6 cells, insulin promoter-eGFP reporter, imaging; reporter expression induced with tamoxifen | 130,000 compounds, 0.9% hits | inhibition, % at 2 µM;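 active = inhibition above the mean plus 3 SD, with well images judged a real hit on visual review, cut at about 60% in these data, passing the limit was not always enough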
Yeast lifespan up: yeast lifespan extension | S. cerevisiae growth with nicotinamide, OD615; deaD strain in restrictive glucose medium | inhibition of the nicotinamide effect, % at 10 µM | 130,000 compounds, 0.68% hits | AID 775;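 active = inhibition above a set limit, placed 3 SD over the median of all compounds, cut at about 26% in these data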;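 also: 0% = nicotinamide-treated wells and 100% = cells grown without nicotinamide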
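assay system = DeaD-strain S. cerevisiae | buffer or medium = restrictive glucose medium | reagent = 1.5 mM nicotinamide | compound = 10 µM single point, 0.25% DMSO | incubation = 48 h compound exposure at 30 °C, humidified | signal = OD615 measurement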
Yeast growth inh: reduces growth of yeast BB579 in restrictive medium; S. cerevisiae BB579 growth, OD615, 48 h; inhibition, % at 10 µM; 140,000 compounds, 0.51% hits; AID 804;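 active = inhibition above a set limit, 3 SD over the mean compound inhibition, cut at about 44% in these data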
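controls = amphotericin B 10 µg/mL, positive | assay system = DeaD yeast strain BB579 | schedule = 48 h compound exposure at 30 °C after 4 h preincubation | detection = OD615 turbidity measurement | medium = restrictive CSMM-D medium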
MDM2 E3 inh: Mdm2 E3 ligase (human) inhibition; Q00987; cell-based MDM2 ubiquitination luciferase reporter, 2 h; 0 = plate control, 100 = twice control, blank-subtracted; signal enhancement, % at 5 µM; 210,000 compounds, 0.11% hits; AID 1230;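 active = signal enhancement of 30% or more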;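 also: luminescence tracks abundance of the self-degrading MDM2-luciferase fusion protein; higher signal means inhibition of MDM2 E3 ligase activity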
Target sequence (Q00987 whole entry, looked up, the tested form may be a part): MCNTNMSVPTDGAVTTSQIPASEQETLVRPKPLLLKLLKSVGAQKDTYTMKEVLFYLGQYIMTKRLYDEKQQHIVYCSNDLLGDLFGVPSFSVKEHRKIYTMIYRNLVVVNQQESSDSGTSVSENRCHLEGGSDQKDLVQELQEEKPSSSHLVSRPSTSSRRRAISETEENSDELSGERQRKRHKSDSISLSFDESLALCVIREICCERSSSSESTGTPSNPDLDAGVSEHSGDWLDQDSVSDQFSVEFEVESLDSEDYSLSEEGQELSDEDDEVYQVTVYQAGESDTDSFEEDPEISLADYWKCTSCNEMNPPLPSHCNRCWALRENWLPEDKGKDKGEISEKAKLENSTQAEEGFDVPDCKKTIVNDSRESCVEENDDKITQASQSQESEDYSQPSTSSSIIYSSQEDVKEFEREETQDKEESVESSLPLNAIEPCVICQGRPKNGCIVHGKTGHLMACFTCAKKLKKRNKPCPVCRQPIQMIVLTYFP
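Test system: mammalian cells stably expressing self-ubiquitinating, self-degrading MDM2 E3–luciferase fusion; Amount: 2000 cells in each well; Medium: DMEM; Schedule: 4 h settle plus 2 h compound, 37 °C; Technique: SteadyLite luciferase luminescence after 15 min room-temperature reagent incubation; Benchmarks: plate control and blank wells.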
RAM 5-FOA: RAM network inhibition, efflux-deficient strain; shares compounds with RAM network inh; S. cerevisiae efflux-deficient reporter strain, 5-FOA growth OD615, 2 days; max inhibition, %; 1,200 tested, under 10 active; call rule not given here;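 also: plate controls were vehicle for no effect and reference inhibitor for full effect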
* marks the source's active call; other numbers are inactive results. Sampled rows, rich in hits. Any-hit rate of the full collection: about 4%.

Results for CN(C)c1ccc(NC(=O)CSc2nnc(-c3cccs3)n2Cc2ccco2)cc1 ?
RAM network inh: 2; Measles CPE: 15; Insulin prom inh: 50; Yeast lifespan up: -5; Yeast growth inh: -17; MDM2 E3 inh: -10

How did COc1ccc(-n2nnc3c(SCC(=O)OCc4ccccc4)ncnc32)cc1 do in these assays?
RAM network inh: 14*; Measles CPE: 4; Insulin prom inh: -7; Yeast lifespan up: -3; Yeast growth inh: -31; MDM2 E3 inh: -31; RAM 5-FOA: 3

What do the screens show for `CC(Oc1ccc(Cl)cc1Cl)C(=O)Nc1ccncc1` (stereo not drawn)?
RAM network inh: -1; Measles CPE: 9; Yeast lifespan up: 4; Yeast growth inh: -88; MDM2 E3 inh: -25

How did CN(C)c1ccc(N=Nc2ccccc2C(=O)OCC(=O)NCC2CCCCC2)cc1 do in these assays?
RAM network inh: 25*; Measles CPE: 5; Insulin prom inh: -7; Yeast lifespan up: 15; Yeast growth inh: -27; MDM2 E3 inh: 20; RAM 5-FOA: 3

Results for O=C(/C=C/c1ccccc1)N1CCN(c2cccc(Cl)n2)CC1 ?
RAM network inh: 12*; Measles CPE: 3; Insulin prom inh: -14; Yeast lifespan up: -6; Yeast growth inh: -36; MDM2 E3 inh: -12; RAM 5-FOA: 4

How did COc1ccccc1-c1cc2nc(C)c(CCC(=O)NC(C)CCc3ccco3)c(C)n2n1 (stereo not drawn) do in these assays?
RAM network inh: -1; Measles CPE: 6; Yeast lifespan up: -9; Yeast growth inh: -15; MDM2 E3 inh: -13

What do the screens show for `CC(C)c1ccc(CNc2cc(N3CCCC3)ccc2[N+](=O)[O-])cc1`?
RAM network inh: 19*; Measles CPE: 13; Insulin prom inh: -3; Yeast lifespan up: -1; Yeast growth inh: -30; MDM2 E3 inh: -1; RAM 5-FOA: 5

How did COc1ccc([N+](=O)[O-])cc1N/C(=N/S(=O)(=O)c1ccccc1)c1ccccc1 do in these assays?
RAM network inh: 2; Insulin prom inh: -11; MDM2 E3 inh: -17

What do the screens show for `CCN(C(=S)Nc1ccc(Oc2ccccc2)cc1)c1ccccc1`?
RAM network inh: 1; Measles CPE: 4; Yeast lifespan up: 6; Yeast growth inh: -19; MDM2 E3 inh: -7

What do the screens show for `NC(=O)c1ccc(NC(=O)COC(=O)C2CC(=O)N(Cc3ccccc3)C2)cc1` (stereo not drawn)?
RAM network inh: 2; Insulin prom inh: -14; MDM2 E3 inh: -13

Results for CN(CCOc1ccccc1)S(=O)(=O)c1ccc2oc3ccccc3c2c1 ?
RAM network inh: 15*; Measles CPE: 10; Insulin prom inh: 16; Yeast lifespan up: 3; Yeast growth inh: -42; MDM2 E3 inh: -9; RAM 5-FOA: 7

Results for C/C=C(/C)C(=O)OC(C)(C)[C@@H]1Cc2c(ccc3ccc(=O)oc23)O1 ?
RAM network inh: 2; Measles CPE: 4; Insulin prom inh: 14; Yeast lifespan up: 10; Yeast growth inh: -36

What do the screens show for `CCc1nnc(NC(=O)Nc2ccccc2OC)s1`?
RAM network inh: 1; Measles CPE: 7; Yeast lifespan up: -8; Yeast growth inh: -3; MDM2 E3 inh: 28

Results for Cn1cnnc1SC1c2cccc3cccc(c23)C1NS(=O)(=O)c1ccc(Cl)cc1 (stereo not drawn) ?
RAM network inh: 12*; Measles CPE: 21; Insulin prom inh: -19; Yeast lifespan up: 5; Yeast growth inh: -32; MDM2 E3 inh: -5; RAM 5-FOA: 2

How did O=C(c1ccc(C(F)(F)F)cc1)N1CCC(=O)N(C(COCc2ccccc2)Cc2ccccc2)CC1 (stereo not drawn) do in these assays?
RAM network inh: 26*; Measles CPE: 3; Insulin prom inh: -24; Yeast lifespan up: 14; Yeast growth inh: -29; RAM 5-FOA: 2

Results for O=C(Cc1c[nH]c2ccccc12)Nc1ccc(N2CCOCC2)cc1 ?
RAM network inh: 2; MDM2 E3 inh: -16

What do the screens show for `CC1=C(C(=O)OCc2ccccc2)C(c2ccc([N+](=O)[O-])cc2)NC(=O)N1CCCCCC(=O)O` (stereo not drawn)?
RAM network inh: 14*; Measles CPE: 15; Insulin prom inh: 20; Yeast lifespan up: 10; Yeast growth inh: -33; RAM 5-FOA: 5

Assay outcomes (PubChem)
